Measured values as given in ChEMBL document CHEMBL3351861, “New synthetic sulfone derivatives inhibit growth, adhesion and the leucine arylamidase APE2 gene expression of Candida albicans in vitro” (2015).
≈ marks a conversion by molar mass, not a printed value.

What was measured:
Candida albicans [1] = assay: Inhibition of cell adhesion of compound pre-treated Candida albicans SC5314 to human Caco2 cells assessed as cell adhesion level at 16 ug/ml pre-incubated for 18 hrs by colony counting method (reference value: 1.1 +/- 1.1%); assay type: functional, Caco-2; set-up: scale not given: the % may be the effect or the level left
Candida albicans [2] = assay: Antifungal activity against Candida albicans CAI4 expressing delta-cph1/delta-efg1 gene assessed as growth inhibition at 4 ug/ml by CLSI M27-A3 method; assay type: functional; details: read-out: GI
In short: (§1)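 CLSI M27-A3 broth microdilution in RPMI, read after 48 h. Strains pre-grown 18 h in YEPD at 30°C. Final inoculum 0.5×10^2–2.5×10^3 cells/ml. Two-fold dilutions in RPMI came from a 1600 µg/ml stock in water with 9% DMSO; final DMSO was 0.09%. OD405 read, % inhibition = 100 − (CTW−SCW)/(GCW−SCW). Triplicate on three occasions, mean±SD.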

Candida albicans [3] = assay: Antifungal activity against Candida albicans CAI4 expressing delta-cph1/delta-efg1 (EFG1) gene assessed as growth inhibition at 4 ug/ml by CLSI M27-A3 method; assay type: functional; details: read-out: GI; in short: as §1
Candida albicans [4] = assay: Antifungal activity against Candida albicans CAI4 expressing delta-cph1 (CPH1) gene assessed as growth inhibition at 8 ug/ml by CLSI M27-A3 method; assay type: functional; details: read-out: GI; in short: as §1
Candida albicans [5] = assay: Antifungal activity against Candida albicans CAI4 expressing delta-cph1/delta-efg1 gene assessed as growth inhibition at 16 ug/ml by CLSI M27-A3 method; assay type: functional; details: read-out: GI; in short: as §1
Candida albicans [6] = assay: Antifungal activity against Candida albicans CAI4 expressing delta-cph1 gene assessed as growth inhibition at 0.25 ug/ml by CLSI M27-A3 method; assay type: functional; details: read-out: GI; in short: as §1
Candida albicans [7] = assay: Antifungal activity against Candida albicans CAI4 expressing delta-cph1 (CPH1) gene assessed as growth inhibition at 2 ug/ml by CLSI M27-A3 method; assay type: functional; details: read-out: GI; in short: as §1
Candida albicans [8] = assay: Inhibition of cell adhesion of compound pre-treated Candida albicans SC5314 to human Caco2 cells assessed as cell adhesion level at 8 ug/ml pre-incubated for 2 hrs by colony counting method (reference value: 1.1 +/- 1.1%); set-up: scale not given: the % may be the effect or the level left
Candida albicans [9] = assay: Antifungal activity against Candida albicans CAI4 expressing delta-cph1/delta-efg1 (EFG1) gene assessed as growth inhibition at 0.25 ug/ml by CLSI M27-A3 method; assay type: functional; details: read-out: GI; in short: as §1
Candida albicans [10] = assay: Antifungal activity against Candida albicans CAI4 expressing delta-cph1/delta-efg1 (EFG1) gene assessed as growth inhibition at 0.5 ug/ml by CLSI M27-A3 method; assay type: functional; details: read-out: GI; in short: as §1
Candida albicans [11] = assay: Antifungal activity against Candida albicans CAI4 expressing delta-cph1/delta-efg1 gene assessed as growth inhibition at 0.25 ug/ml by CLSI M27-A3 method; assay type: functional; details: read-out: GI; in short: as §1
Candida albicans [12] = assay: Inhibition of cell adhesion of compound pre-treated Candida albicans CAI4 expressing delta-efg1/delta-cph1 gene to human Caco2 cells assessed as cell adhesion level at 8 ug/ml pre-incubated for 18 hrs by colony counting method (reference value: 1.22 +/- 0.78%); assay type: functional, Caco-2; set-up: scale not given: the % may be the effect or the level left
Candida albicans [13] = assay: Inhibition of cell adhesion of compound pre-treated Candida albicans CAI4 expressing delta-efg1 (EFG1) gene to human Caco2 cells assessed as cell adhesion level at 8 ug/ml pre-incubated for 18 hrs by colony counting method (reference value: 2.6 +/- 2.33%); assay type: functional, Caco-2; set-up: scale not given: the % may be the effect or the level left
Candida albicans [14] = assay: Antifungal activity against Candida albicans CAI4 expressing delta-efg1 gene assessed as growth inhibition at 16 ug/ml by CLSI M27-A3 method; assay type: functional; details: read-out: GI
In short: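 CLSI M27-A3 broth microdilution in RPMI. Final inoculum 0.5×10^2 to 2.5×10^3 cells/ml. Seven two-fold concentrations from 0.25 to 16 µg/ml, with DMSO held at 0.09% (v/v) in all wells. Compound-free growth controls and sterility controls are run for each strain. […] Triplicate on three occasions.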

Candida albicans [15] = assay: Inhibition of cell adhesion of compound pre-treated Candida albicans CAI4 expressing delta-efg1 gene to human Caco2 cells assessed as cell adhesion level at 8 ug/ml pre-incubated for 18 hrs by colony counting method (reference value: 2.1 +/- 3.52%); assay type: functional, Caco-2; set-up: scale not given: the % may be the effect or the level left
Candida albicans [16] = assay: Antifungal activity against Candida albicans CAI4 expressing delta-cph1/delta-efg1 (EFG1) gene assessed as growth inhibition at 8 ug/ml by CLSI M27-A3 method; assay type: functional; details: read-out: GI; in short: as §1
Candida albicans [17] = assay: Antifungal activity against Candida albicans CAI4 expressing delta-efg1 (EFG1) gene assessed as growth inhibition at by CLSI M27-A3 method; assay type: functional
Candida albicans [18] = assay: Antifungal activity against Candida albicans 90028 assessed as growth inhibition at 0.5 ug/ml by CLSI M27-A3 method; assay type: functional; details: read-out: GI; in short: as §1
Candida albicans [19] = assay: Inhibition of cell adhesion of compound pre-treated Candida albicans CAI4 expressing delta-cph1 gene to human Caco2 cells assessed as cell adhesion level at 8 ug/ml pre-incubated for 18 hrs by colony counting method (reference value: 1.6 +/- 0.65%); assay type: functional, Caco-2; set-up: scale not given: the % may be the effect or the level left
Candida albicans [20] = assay: Inhibition of cell adhesion of compound pre-treated Candida albicans CAI4 expressing delta-efg1 (EFG1) gene to human Caco2 cells assessed as cell adhesion level at 2 ug/ml pre-incubated for 18 hrs by colony counting method (reference value: 2.6 +/- 2.33%); assay type: functional, Caco-2; set-up: scale not given: the % may be the effect or the level left
Candida albicans [21] = assay: Reduction in APE2 gene expression in compound pre-treated Candida albicans CAI4 expressing delta-efg1 (EFG1) gene grown on human Caco2 cells monolayer at 16 ug/ml pre-treated for 2 hrs measured after 6 hrs by RT-PCR method; assay type: functional, Caco-2
In short: (§2)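 Caco-2 was seeded at 1.2×10^5 cells/ml in EMEM (10% FCS, 1 mM pyruvate, no antibiotics) for 18 h at 37°C, 5% CO2. Yeast (10^4 cfu/ml) was pre-incubated 2 h in RPMI with 16 µg/ml sulfone, washed, resuspended in RPMI and inoculated onto the monolayer at 37°C. APE2 mRNA was measured by SYBR qPCR against ACT1 (2^-ΔΔCt, 90028 calibrator), in triplicate.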

Candida albicans [22] = assay: Reduction in APE2 gene expression in compound pre-treated Candida albicans CAI4 expressing delta-efg1 (EFG1) gene grown under YEPD medium at 16 ug/ml pre-treated for 2 hrs measured after 18 hrs by RT-PCR method; assay type: functional
In short: (§3)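 YEPD-grown yeast (18 h, 30°C) washed and held at 10^4 cfu/ml in YEPD with 16 µg/ml sulfone for 2 h. Cells were then washed and regrown 18 h at 30°C in YEPD. Total RNA was reverse-transcribed and SYBR Green qPCR run (250 nM primers, 60 ng cDNA, 45 cycles). APE2 was normalized to ACT1 by 2^-ΔΔCt with strain 90028 as calibrator. Done in triplicate on three occasions.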

Candida albicans [23] = assay: Reduction in APE2 gene expression in compound pre-treated Candida albicans SC5314 grown on human Caco2 cells monolayer at 16 ug/ml pre-treated for 2 hrs measured after 6 hrs by RT-PCR method; assay type: functional, Caco-2; in short: as §2
Candida albicans [24] = assay: Reduction in APE2 gene expression in compound pre-treated Candida albicans SC5314 grown under YEPD medium at 16 ug/ml pre-treated for 2 hrs measured after 18 hrs by RT-PCR method; assay type: functional; in short: as §3

O=[N+]([O-])c1cc(S(=O)(=O)C(Cl)(Cl)Br)ccc1Cl
Activity (Candida albicans [1]): 0.71% | inhibition of growth at 4 µg/mL (Candida albicans [2]): 99% | inhibition of growth at 4 µg/mL (Candida albicans [3]): 99.5% | inhibition of growth at 8 µg/mL (Candida albicans [4]): 99.8% | inhibition of growth at 16 µg/mL (Candida albicans [5]): 99.5% | inhibition of growth at 0.25 µg/mL (Candida albicans [6]): 97.4% | inhibition of growth at 2 µg/mL (Candida albicans [7]): 99.2% | Activity (Candida albicans [8]): 0.36% | inhibition of growth at 0.25 µg/mL (Candida albicans [9]): 96.5% | inhibition of growth at 0.5 µg/mL (Candida albicans [10]): 98.8% | inhibition of growth at 0.25 µg/mL (Candida albicans [11]): 98.3% | Activity (Candida albicans [12]): 0.38% | Activity (Candida albicans [13]): 1.13% | inhibition of growth at 16 µg/mL (Candida albicans [14]): 99.6% | Activity (Candida albicans [15]): 0.49% | inhibition of growth at 8 µg/mL (Candida albicans [16]): 99.8% | MIC90 (Candida albicans [17]): 16 mg/L (≈ 41.7 µM) | inhibition of growth at 0.5 µg/mL (Candida albicans [18]): 98.7% | Activity (Candida albicans [19]): 0.35%

O=[N+]([O-])c1cc(S(=O)(=O)C(Cl)Cl)ccc1Cl
Activity (Candida albicans [1]): 0.68% | inhibition of growth at 4 µg/mL (Candida albicans [2]): 99.2% | inhibition of growth at 4 µg/mL (Candida albicans [3]): 99.3% | inhibition of growth at 8 µg/mL (Candida albicans [4]): 99.4% | inhibition of growth at 16 µg/mL (Candida albicans [5]): 99.7% | inhibition of growth at 0.25 µg/mL (Candida albicans [6]): 97.7% | inhibition of growth at 2 µg/mL (Candida albicans [7]): 98.6% | inhibition of growth at 0.25 µg/mL (Candida albicans [9]): 98.8% | inhibition of growth at 0.5 µg/mL (Candida albicans [10]): 99% | inhibition of growth at 0.25 µg/mL (Candida albicans [11]): 99% | Activity (Candida albicans [12]): 0.48% | Activity (Candida albicans [13]): 1.18% | inhibition of growth at 16 µg/mL (Candida albicans [14]): 99.5% | Activity (Candida albicans [15]): 0.69% | inhibition of growth at 8 µg/mL (Candida albicans [16]): 99.3% | MIC90 (Candida albicans [17]): 16 mg/L (≈ 52.5 µM) | inhibition of growth at 0.5 µg/mL (Candida albicans [18]): 99.1% | Activity (Candida albicans [19]): 0.8%

NNc1ccc(S(=O)(=O)C(Cl)(Br)Br)cc1[N+](=O)[O-]
Activity (Candida albicans [1]): 0.8% | Activity (Candida albicans [20]): 0.51% | fold change (FC) (Candida albicans [21]): 10.7 | inhibition of growth at 4 µg/mL (Candida albicans [2]): 100% | inhibition of growth at 4 µg/mL (Candida albicans [3]): 99.1% | inhibition of growth at 8 µg/mL (Candida albicans [4]): 99.7% | inhibition of growth at 16 µg/mL (Candida albicans [5]): 100% | inhibition of growth at 0.25 µg/mL (Candida albicans [6]): 20% | inhibition of growth at 2 µg/mL (Candida albicans [7]): 99.3% | Activity (Candida albicans [8]): 0.45% | inhibition of growth at 0.25 µg/mL (Candida albicans [9]): 72% | inhibition of growth at 0.5 µg/mL (Candida albicans [10]): 98.8% | inhibition of growth at 0.25 µg/mL (Candida albicans [11]): 70% | Activity (Candida albicans [12]): 1.66% | ΔCt (Candida albicans [22]): 3.44 | ΔCt (Candida albicans [23]): 6.39 | inhibition of growth at 16 µg/mL (Candida albicans [14]): 100% | Activity (Candida albicans [15]): 0.63% | inhibition of growth at 8 µg/mL (Candida albicans [16]): 99.4% | ΔCt (Candida albicans [24]): 2.84 | MIC90 (Candida albicans [17]): 4 mg/L (≈ 9.45 µM) | inhibition of growth at 0.5 µg/mL (Candida albicans [18]): 81.8% | Activity (Candida albicans [19]): 0.56%
